From ChEMBL document CHEMBL1126688, “Interphenylene 7-oxabicyclo[2.2.1]heptane oxazoles. Highly potent, selective, and long-acting thromboxane A2 receptor antagonists” (J Med Chem, 1993)

Species: Homo sapiens
Test: Inhibitory activity against platelet aggregation, induced by U-46619 in human platelet rich plasma
Assay type: functional
Settings: read-out: I50
How it was run: (§1)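 Human platelet-rich plasma. Aggregation was induced by exogenous arachidonic acid or by the TxA2 mimetic U-46,619, each at a single fixed agonist level. I50 was taken as the antagonist concentration giving 50% inhibition of aggregation.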

Compound	IC50
CC(C)NC(=O)c1coc(C2C3CCC(O3)C2Cc2ccccc2CCC(=O)O)n1 (stereo unspecified)	63 nM
O=C(O)CCc1ccccc1CC1C2CCC(O2)C1c1nc(/C=C/CCCCC2CCCCC2)co1 (stereo unspecified)	2760 nM
O=C(O)CCc1ccccc1CC1C2CCC(O2)C1c1nc(C(=O)NCCCCc2ccc(F)cc2)co1 (stereo unspecified)	11 nM
O=C(O)CCc1ccccc1CC1C2CCC(O2)C1c1nc(C(=O)NCCCCCO)co1 (stereo unspecified)	35 nM
O=C(NCCCCC1CCCCC1)c1coc(C2C3CCC(O3)C2Cc2ccccc2C(=O)O)n1 (stereo unspecified)	171 nM
CC(C)(C)CCCCNC(=O)c1coc(C2C3CCC(O3)C2Cc2ccccc2CCC(=O)O)n1 (stereo unspecified)	35 nM
O=C(O)Cc1ccccc1CC1C2CCC(O2)C1c1nc(C(=O)NCCCCC2CCCCC2)co1 (stereo unspecified)	97 nM
O=C(O)CCc1ccccc1CC1C2CCC(O2)C1c1nc(C(=O)CCCCCC2CCCCC2)co1 (stereo unspecified)	11 nM
CC(C)(C)CCNC(=O)c1coc(C2C3CCC(O3)C2Cc2ccccc2CCC(=O)O)n1 (stereo unspecified)	28 nM

The remaining lines, values ahead:

IC50	Compound
616 nM	O=C(O)CCc1ccccc1CCC1C2CCC(O2)C1c1nc(C(=O)NCCCCC2CCCCC2)co1 (stereo unspecified)
82 nM	O=C(O)CCc1ccccc1CC1C2CCC(O2)C1c1nc(C(=O)NCCCCC(=O)NC2CCCCC2)co1 (stereo unspecified)
8 nM	O=C(O)COc1ccccc1CC1C2CCC(O2)C1c1nc(C(=O)NCCCCC2CCCCC2)co1 (stereo unspecified)
258 nM	NC(=O)c1coc(C2C3CCC(O3)C2Cc2ccccc2CCC(=O)O)n1 (stereo unspecified)

Species: Homo sapiens
Test: Inhibitory activity against platelet aggregation, induced by arachidonic acid in human platelet rich plasma
Assay type: functional
Settings: read-out: I50
How it was run: as §1

Compound	IC50
CC(C)NC(=O)c1coc(C2C3CCC(O3)C2Cc2ccccc2CCC(=O)O)n1 (stereo unspecified)	7 nM
O=C(O)CCc1ccccc1CC1C2CCC(O2)C1c1nc(/C=C/CCCCC2CCCCC2)co1 (stereo unspecified)	320 nM
O=C(O)CCc1ccccc1CC1C2CCC(O2)C1c1nc(C(=O)NCCCCc2ccc(F)cc2)co1 (stereo unspecified)	4 nM
O=C(O)CCc1ccccc1CC1C2CCC(O2)C1c1nc(C(=O)NCCCCCO)co1 (stereo unspecified)	15 nM
O=C(NCCCCC1CCCCC1)c1coc(C2C3CCC(O3)C2Cc2ccccc2C(=O)O)n1 (stereo unspecified)	52 nM
CC(C)(C)CCCCNC(=O)c1coc(C2C3CCC(O3)C2Cc2ccccc2CCC(=O)O)n1 (stereo unspecified)	8 nM
O=C(O)Cc1ccccc1CC1C2CCC(O2)C1c1nc(C(=O)NCCCCC2CCCCC2)co1 (stereo unspecified)	14 nM
O=C(O)CCc1ccccc1CC1C2CCC(O2)C1c1nc(C(=O)CCCCCC2CCCCC2)co1 (stereo unspecified)	4 nM
CC(C)(C)CCNC(=O)c1coc(C2C3CCC(O3)C2Cc2ccccc2CCC(=O)O)n1 (stereo unspecified)	8 nM

The next lines start with the values.

IC50	Compound
63 nM	O=C(O)CCc1ccccc1CCC1C2CCC(O2)C1c1nc(C(=O)NCCCCC2CCCCC2)co1 (stereo unspecified)
27 nM	O=C(O)CCc1ccccc1CC1C2CCC(O2)C1c1nc(C(=O)NCCCCC(=O)NC2CCCCC2)co1 (stereo unspecified)
7 nM	O=C(O)COc1ccccc1CC1C2CCC(O2)C1c1nc(C(=O)NCCCCC2CCCCC2)co1 (stereo unspecified)
44 nM	NC(=O)c1coc(C2C3CCC(O3)C2Cc2ccccc2CCC(=O)O)n1 (stereo unspecified)

Test system: Mus musculus
Test: In vivo duration of action required to prevent death in mice, after i.v. administration of U-46619 (2 mg/kg) at 0.2 mg/kg p.o.
Settings: po

Compound	T50
CC(C)NC(=O)c1coc(C2C3CCC(O3)C2Cc2ccccc2CCC(=O)O)n1 (stereo unspecified)	10 h
O=C(O)CCc1ccccc1CC1C2CCC(O2)C1c1nc(C(=O)NCCCCc2ccc(F)cc2)co1 (stereo unspecified)	22.5 h
CC(C)(C)CCCCNC(=O)c1coc(C2C3CCC(O3)C2Cc2ccccc2CCC(=O)O)n1 (stereo unspecified)	36.5 h
CC(C)(C)CCNC(=O)c1coc(C2C3CCC(O3)C2Cc2ccccc2CCC(=O)O)n1 (stereo unspecified)	13.5 h

Target: T1, Thromboxane A2 receptor (Homo sapiens, UniProt P21731)
T1 sequence (P21731 whole entry): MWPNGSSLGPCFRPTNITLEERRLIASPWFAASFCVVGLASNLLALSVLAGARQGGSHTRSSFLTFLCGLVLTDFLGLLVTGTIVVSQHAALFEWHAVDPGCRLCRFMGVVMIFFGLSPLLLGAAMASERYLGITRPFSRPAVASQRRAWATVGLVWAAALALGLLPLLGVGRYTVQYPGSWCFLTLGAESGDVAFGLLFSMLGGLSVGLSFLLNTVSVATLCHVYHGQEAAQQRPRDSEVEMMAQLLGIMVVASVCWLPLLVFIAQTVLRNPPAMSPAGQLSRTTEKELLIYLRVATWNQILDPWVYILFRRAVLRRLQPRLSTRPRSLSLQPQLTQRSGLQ
Test: Inhibitory binding activity against TXA2 receptor in human platelet membrane, using [3H]-SQ 29548 as the radioligand
Settings: not given
How it was run: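 Competition binding of [3H]-SQ 29,548 to TxA2 receptors in human platelet membranes, measured as inhibition of specific binding. Kd (inhibition constant) was calculated from each compound's I50 value. A slope factor is also reported.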

Compound	Kd
CC(C)NC(=O)c1coc(C2C3CCC(O3)C2Cc2ccccc2CCC(=O)O)n1 (stereo unspecified)	26 nM
O=C(O)CCc1ccccc1CC1C2CCC(O2)C1c1nc(C(=O)NCCCCc2ccc(F)cc2)co1 (stereo unspecified)	3.9 nM
O=C(O)CCc1ccccc1CC1C2CCC(O2)C1c1nc(C(=O)NCCCCCO)co1 (stereo unspecified)	20 nM
CC(C)(C)CCCCNC(=O)c1coc(C2C3CCC(O3)C2Cc2ccccc2CCC(=O)O)n1 (stereo unspecified)	0.6 nM
O=C(O)Cc1ccccc1CC1C2CCC(O2)C1c1nc(C(=O)NCCCCC2CCCCC2)co1 (stereo unspecified)	19 nM
O=C(O)CCc1ccccc1CC1C2CCC(O2)C1c1nc(C(=O)CCCCCC2CCCCC2)co1 (stereo unspecified)	0.05 nM
CC(C)(C)CCNC(=O)c1coc(C2C3CCC(O3)C2Cc2ccccc2CCC(=O)O)n1 (stereo unspecified)	2.9 nM

The next lines start with the values.

Kd	Compound
22 nM	O=C(O)CCc1ccccc1CC1C2CCC(O2)C1c1nc(C(=O)NCCCCC(=O)NC2CCCCC2)co1 (stereo unspecified)
3.2 nM	O=C(O)COc1ccccc1CC1C2CCC(O2)C1c1nc(C(=O)NCCCCC2CCCCC2)co1 (stereo unspecified)

Test system: not listed separately
Test: Partition coefficient (logP)
Assay type: physicochemical
Settings: octanol/water
How it was run: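 log P came from reversed-phase TLC Rm values on C18 plates. Eluent was acetone in 0.5 M aqueous KBr, buffered with 0.25 N triethylammonium phosphate to pH 7.3. Values were converted with a calibration curve built from shake-flask partition coefficients (pH 7.0) of seven oxabicycloheptane compounds spanning a range of lipophilicities.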

Compound	logP
CC(C)NC(=O)c1coc(C2C3CCC(O3)C2Cc2ccccc2CCC(=O)O)n1 (stereo unspecified)	0.05
O=C(O)CCc1ccccc1CC1C2CCC(O2)C1c1nc(C(=O)NCCCCC(=O)NC2CCCCC2)co1 (stereo unspecified)	1.18
O=C(O)CCc1ccccc1CC1C2CCC(O2)C1c1nc(C(=O)NCCCCc2ccc(F)cc2)co1 (stereo unspecified)	2.17
O=C(O)CCc1ccccc1CC1C2CCC(O2)C1c1nc(C(=O)NCCCCCO)co1 (stereo unspecified)	1.07
CC(C)(C)CCCCNC(=O)c1coc(C2C3CCC(O3)C2Cc2ccccc2CCC(=O)O)n1 (stereo unspecified)	3.41
NC(=O)c1coc(C2C3CCC(O3)C2Cc2ccccc2CCC(=O)O)n1 (stereo unspecified)	-0.78
CC(C)(C)CCNC(=O)c1coc(C2C3CCC(O3)C2Cc2ccccc2CCC(=O)O)n1 (stereo unspecified)	1.23
